Source: paper PMC3566574 (Organic & biomolecular chemistry, 2012)

Legend:
LasR [1] = target: T1, LasR (Pseudomonas aeruginosa, UniProt P25084); assay: LasR agonism reporter gene assay; type: cell-based; conditions: 100 μM, normalized to OdDHL at 100 μM (100%); triplicate, error ≤10%
AbaR [2] = assay: AbaR agonism reporter gene assay; type: cell-based, Acinetobacter baumannii; conditions: 100 μM, normalized to OH-dDHL at 100 μM (100%); triplicate, error ±10%
Procedure, shortened: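 Overnight A. baumannii abaI::lacZ culture diluted 1:100 in LB (pH 7.0), added to test compound from DMSO stock (final 100 or 10 μM), incubated statically at 37 °C for 18–24 h. OD600 read; aliquot lysed with Z buffer, CHCl3 and 0.1% SDS; ONPG 20 min at […], stopped with 1 M Na2CO3; A420/A550 converted to Miller units. Triplicate; scaled to 100 μM OH-dDHL (100%).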

AbaR [3] = assay: AbaR antagonism reporter gene assay; type: cell-based, Acinetobacter baumannii; conditions: 100 μM against OH-dDHL at 700 nM; triplicate, error ±10%
LasR [4] = target: T1, LasR; assay: LasR antagonism reporter gene assay; type: cell-based; conditions: 100 μM against OdDHL at 10 nM; triplicate, error ≤10%

T1 sequence (P25084 whole entry): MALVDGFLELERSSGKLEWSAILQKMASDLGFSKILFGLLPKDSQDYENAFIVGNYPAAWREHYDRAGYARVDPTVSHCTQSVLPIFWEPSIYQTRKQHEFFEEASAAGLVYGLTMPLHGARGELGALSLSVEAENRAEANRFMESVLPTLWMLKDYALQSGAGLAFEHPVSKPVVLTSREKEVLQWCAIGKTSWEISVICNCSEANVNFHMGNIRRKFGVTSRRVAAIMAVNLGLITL

CCCc1cn(CC(=O)NC2CCOC2=O)nn1 (stereo not shown) [I-A]
Activation [%] LasR (LasR [1]): 0% | Activation [%] AbaR (AbaR [2]): 0% | Inhibition [%] AbaR (AbaR [3]): 47% | Inhibition [%] LasR (LasR [4]): 55%
